This is an account of results in the RNAGym collection of RNA variant scans (doi:10.1126/science.aae0568).

Fewer inactive variants are shown than the library holds. Where only a bound is given, the exact number is not on record here.

To fix the notation:
B1: tRNA (parent)
chain: GUUCCGUUGGCGUAAUGGUAACGCGUCUCCCUCCUAAGGAGAAGACUGCGGGUUCGAGUCCCGUACGGAACG

In the series the parent is B1. As to the kind of experiment: yeast fitness relative to wild type (ratio to wild type); higher = fitter; tRNA-Arg(CCU), competitive growth, 37 C, YPD. The gist of the method:
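Variants of the tRNA-Arg(CCU) gene, chemically synthesised with a 3% per-site mutation rate at 69 sites, were placed at the native genomic locus in Saccharomyces cerevisiae. The pooled strains were competed in YPD at 37°C for 24 hours in six parallel replicates. Gene amplicons from the start population and from each end population were read by 100-nucleotide paired-end sequencing. Darwinian fitness relative to wild type came from changes in genotype frequencies; genotypes needed ≥ 100 starting reads, and estimates < 0.5 were set to 0.5.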
Consider GUUGCGUUGGCGUAAUGGUAACGCGUCUCCCUCCUAAGGAGAAGACUGCGGGUUCGCGUCCCGUACGGAACG [C4G A57C], for which the yeast fitness was 0.57.
As to GUUGAGUUGGCGUAAUGGUAUCGCGUCUCCCUCGUAAGGAGAAGACUGCGGGUUCGAGUCCCGUACGGAACG [C4G C5A A21U C34G], the yeast fitness is at most 0.5.
Consider GUUGCGUUGGAGUAAUAGUGACGCGUUUCCCUCCUAAGGAGAUGACUGGGGGUUCGAGUCCCGUACGGAACG [C4G C11A G17A A20G C27U A43U C49G], for which the yeast fitness was at most 0.5.
Take GUUGCGUUGGCGUAAUGGUAAGGUGUCUCCCUCCUAAGGAAAAGACUGCGGGUUCGAGUCCCGUACGGAACG [C4G C22G C24U G41A]: the yeast fitness was at most 0.5.
As to GUUGCGUUGGGGUAAUGGUAACGCGUCUCCCUGCUAAGGAGAAGACAGCGGGUUCGAGUCCCGUACGGAACG [C4G C11G C33G U47A], the yeast fitness was at most 0.5.
For GUUGCGUUGGUGUUAUGGUAACGCGUCUCGCUCCUAAGGAGAAGACUGCGGGUUCGAGUCCCGUACGGUACG [C4G C11U A14U C30G A69U], the yeast fitness was at most 0.5.
In the case of GUUGCGUUGGCGUAAUGGUAACGCGUCUCCCUCCUAAGGAGGAGUCUGCGGGUUCGAGUCCCGUAUGGAACG [C4G A42G A45U C66U], the yeast fitness was found to be 0.659.
In the case of GUUGCGUUGGGGUAAUGGUAACGCGUGUCCCUCCUAAGGAGAAGACUGCGGGUUCGGGGCCCGUACGGAACG [C4G C11G C27G A57G U59G], the yeast fitness was at most 0.5.
As for GUUGCGUUGGCGUAAUGGUAACGCGUCUCCCUCCUAAGGAGAAGACUGCGGGUUCGAGUCCCGUUCGUAACG [C4G A65U G68U], the yeast fitness is 1.11.
The result for GUUGCGUUGGCGUAAUGGUUACGCGUCUCCCUCCUAAGGAGAAGACUGCGGGUUCCAGUCCCGUACGGAACG [C4G A20U G56C] reads at most 0.5; that for GUUGCGUUGGCGUAAUGGUAGCGCGUCUCCGUGCUAAGGAGAAGACUGCGGGUUCGAGUCCCGUACGGAACG [C4G A21G C31G C33G], at most 0.5; that for GUUGCGUUGGCGUAAUGGUAACGCGUCUCCCUCCUAAGGAGACGACUGCGGGUUCGAGUCCAGUACGGAACG [C4G A43C C62A], at most 0.5.
To GUUGCGUUGGCGUAAUGGUAAUGCGUUUCCCUCCUAAGGAGAAGACUGCGGGUUCGAGUCCCGUACGGAACG [C4G C22U C27U] belongs 0.657.
Turning to GUUGAGUUGGCGUAAUGGUAACGCGUCGCCCUCCUAAGGAGAAGACUGCGGGUUCGAGUCCCGUACGGAACG [C4G C5A U28G], the yeast fitness is at most 0.5.
Consider GUUGCGUUGGGGUAAUGGCAACCCGUCGCCCUCCUAAGGAGAAGACUGCGGGUUCGAGUCGCGUACGGAACG [C4G C11G U19C G23C U28G C61G], for which the yeast fitness was at most 0.5.
With GUUGUGUUGGCGAAAUGGUAACGCGUCUCCCUCCUAAGGCGAAGACUGCGGGUUCGAAUCCCGUACGCAACG [C4G C5U U13A A40C G58A G68C], the yeast fitness is at most 0.5.
As for GUUGCGUUGGCGUAAUGGUAAUGCGUCUCUCUUCUAAGGAGAAGCCUGCGGGUUCGAGUCCCGUACGGAACG [C4G C22U C30U C33U A45C], the yeast fitness is at most 0.5.
For the variant GUUGGGUUGGCGUAAUGGUAACGCGUCUGCCUCCUAAGGAGAAGACUGCGGGUUCGAGUCCCGUACGGAACG [C4G C5G C29G], the yeast fitness is at most 0.5.
Turning to GUUGCGUUGGCGUAAUGGUAACGCGUCUCCCUCCUAAGGAGACGACUGCGGGUUCGAGUCCCGUACGGAACG [C4G A43C], the yeast fitness stood at 0.853.
The result for GUUGCGUUGGCGUAAUGGUAACGUGUCUCCCUCCUAAGGAGAAGCCUGCGGGUUCGAGUCCCGUACGGAACG [C4G C24U A45C] reads 0.6; that for GUUGCGUUGGCGUAAUGGUAACGCGUCUCCCUCCUAAGGUGCAGACUGCGGGUUCGCGUCCCGUACGGAACG [C4G A40U A42C A57C], at most 0.5.
Regarding GUUGCGUUGGCGUAAUGGUAACGCGUCUCCCUCCUAGGGAGAGGACUGCGGGUUCGAGUCCCGUACGGUACG [C4G A37G A43G A69U], the yeast fitness was at most 0.5.
Consider GUUGUGUUGGCGUAAUGGUAACGCGUCUCCCUCCUAAGGAGAGGACUGCGGGUUCGAGUCCCGUACGGAACG [C4G C5U A43G], for which the yeast fitness was at most 0.5.
As for GUUGCGUUGGCGUAAUGGUAACGCGUCUCCCUCCUAAGGAGAUCACUGCGGGUUCGAGUCCCGUACGGAACG [C4G A43U G44C], the yeast fitness came out at 0.531.
As to GUUGCGUUGGAGUAAUGGUAACGCGUCUCCUUCCUAAGGCGAAGACUGCGGGUUCGAGUCCCGUACGGAACG [C4G C11A C31U A40C], the yeast fitness was at most 0.5.
Regarding GUUGCGUUGGAGUUAUGGUAAAGGGUCUCCCUCCUAAGGAGAAGACUGCGGGUUCGAGUCCCGUACGGAACG [C4G C11A A14U C22A C24G], the yeast fitness is at most 0.5.
For GUUGCGUUGGGGUAAUGGUAACGCGUCUCCGUCCUAAGGAGAAGACUACGGGUUAGAGUCCAGUACGGAACG [C4G C11G C31G G48A C55A C62A], the yeast fitness was at most 0.5.
Consider GUUGAGUUGGCGUAAUGGUAACGCGUAUCCCUCCUAAGGAGAAGACUGCGGGUUCGAGUCACGUACGGAACG [C4G C5A C27A C61A], for which the yeast fitness is at most 0.5.
With GUUGCGUUGGCGUAAUGGUAAUGCGUCUCACUCUUAACGAGAAGACUGCGGGUUCGAGUCCCGUACGGAACG [C4G C22U C30A C34U G38C], the yeast fitness was at most 0.5.
Turning to GUUGCGUUGGGGUAAUGGUAACGCGUCUCCCUCCUAAGGAGAAGACUGCAGGUUCGAGUCCCGUACGGAACG [C4G C11G G50A], the yeast fitness is at most 0.5.
As for GUUGCGUUGGCGUAAUGGUAACGCGUCUCCCUCCUAAGGUGAAGACUGCGGGUUCGAGUCCCGUAGGGAACG [C4G A40U C66G], the yeast fitness came out at 0.624.
Turning to GUUGAGUUGGCGUAAUGGUAACGCGUCUCCCUCCUAAGGAGAAGACUGCGGGUUCGAGUCCCGUACGGAACG [C4G C5A], the yeast fitness was 0.765.
To GUUGCGUUGGCGUAAUGGUAACGCGUCUCCCUCCUAAGGAGAAGGCUGCGGGUACGAGUCCCGUACGGAACG [C4G A45G U54A] belongs at most 0.5; to GUUGCGUUGGCGUAAUGGUAACGCGUCUCCCUCCUAAGGAGACGACUGCGGGUUAGCGUCCCGUACGGAACG [C4G A43C C55A A57C], at most 0.5.
To GUUGCGUUGGCGUAAUGGUAACGCGUCUCCCUCCUAUGGAGAAGACUGCGGGUUCGAGUUCCGUACGGAACG [C4G A37U C60U] belongs at most 0.5; to GUUGCGUUGGCGUAAUGGUAAUGCGUCUCCCUCGUUAGGAGAAGACUGCGGGUUCGAGUCCCGUACAGAACG [C4G C22U C34G A36U G67A], at most 0.5.
To GUUGCGUUGGCGUAAUGGUACAGCGUGUCCCUCUUAAGGAGAAGACUGCGGGUUCAAGUCCCGUACCGAACG [C4G A21C C22A C27G C34U G56A G67C] belongs at most 0.5; to GUUGCGUUGGUGUAAUGGUAACGCGUCUCCCUACUAAGGAGAAGACUGCGGGUUCGAGCCCCGUACGGAACG [C4G C11U C33A U59C], 0.707.
